Test results as given in ChEMBL document CHEMBL1122936, “Facile synthesis of platelet-activating factor and racemic analogues containing unsaturation in the sn-1-alkyl chain” (1985).

What was measured:
Assay type in all cases: functional
Homo sapiens [1] = organism: Homo sapiens; assay: Desensitizing action on human PMN degranulation response, in the presence of FMLP (17 nM) at the dose of 60 nM
Outline: (§1)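 Human neutrophils (>96% PMN, <5 platelets/100 PMN, no erythrocytes) at 2.6×10^6 cells/mL in Hanks' buffer, 37 °C, 20 min. Preincubated 8 min with desensitizing agent in BSA, or BSA alone. Then cytochalasin B 5 μg/mL for 2–4 min, then challenge 5 min with 200 nM 1-O-hexadecyl PAF or 17 nM FMLP. Read-out is net β-glucuronidase release vs BSA-pretreated cells, 14 experiments, unpaired t-test.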

Homo sapiens [2] = organism: Homo sapiens; assay: Desensitizing action on human PMN degranulation response, in the presence of PAF (200 nM) at the dose of 60 nM; outline: as §1
Homo sapiens [3] = organism: Homo sapiens; assay: Effective dose for lysozyme release in human PMN was measured
Outline: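 Human PMN at 2.6×10^6 cells/mL in Hanks' buffer, 37 °C, 20 min. Cytochalasin B 5 μg/mL for 2–4 min, then racemic analogue challenge 5 min, on ice, spun 200g at 4 °C. Net lysozyme release = % of total minus unstimulated release. ED10 extrapolated for 10% net release from curves averaged over ≥5 dose-response experiments.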

Oryctolagus cuniculus = organism: Oryctolagus cuniculus; assay: Effective dose for [14C]5-HT release in prelabeled rabbit platelets was measured; conditions: read-out: ED50 (the source's name)
Outline: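 Rabbit platelet-rich plasma labeled with [14C]serotonin 1.0 μCi/mL, 37 °C, 15 min. Washed twice, then 5×10^7 platelets/0.2 mL in citrate-free Tyrode's (pH 7.3) with 1 mM Ca2+, 37 °C, 20 min. Challenged 1 min, stopped with formalin on ice, supernatant label counted as % of total cellular label. ED50 extrapolated for 50% release from curves averaged over ≥5 dose-response experiments.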

Homo sapiens [4] = organism: Homo sapiens; assay: Desensitizing action on human PMN degranulation response, in the presence of FMLP (17 nM) at the dose of 10 nM; outline: as §1
Homo sapiens [5] = organism: Homo sapiens; assay: Desensitizing action on human PMN degranulation response, in the presence of PAF (200 nM) at the dose of 10 nM; outline: as §1
Homo sapiens [6] = organism: Homo sapiens; assay: Desensitizing action on human PMN degranulation response, in the presence of FMLP (17 nM) at the dose of 9 nM; outline: as §1
Homo sapiens [7] = organism: Homo sapiens; assay: Desensitizing action on human PMN degranulation response, in the presence of PAF (200 nM) at the dose of 9 nM; outline: as §1
Homo sapiens [8] = organism: Homo sapiens; assay: Desensitizing action on human PMN degranulation response, in the presence of FMLP (17 nM) at the dose of 17 nM; outline: as §1
Homo sapiens [9] = organism: Homo sapiens; assay: Desensitizing action on human PMN degranulation response, in the presence of PAF (200 nM) at the dose of 17 nM; outline: as §1
Homo sapiens [10] = organism: Homo sapiens; assay: Desensitizing action on human PMN degranulation response, in the presence of FMLP (17 nM) at the dose of 8 nM
Outline: (§2)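 Human neutrophils (>96% PMN, <5 platelets/100 PMN, no erythrocytes) in Hanks' buffer at 2.6×10^6 cells/mL, 37 °C, 20 min; preincubated 8 min with desensitizing agent (in BSA) or BSA alone, then cytochalasin B 5 μg/mL for 2–4 min, challenged 5 min (200 nM PAF or 17 nM FMLP). Supernatant assayed for net β-glucuronidase release, 14 experiments; unpaired t-test versus BSA.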

Homo sapiens [11] = organism: Homo sapiens; assay: Desensitizing action on human PMN degranulation response, in the presence of PAF (200 nM) at the dose of 8 nM; outline: as §2

SMILES	EC50 (Oryctolagus cuniculus)	ED10 (Homo sapiens [3])	Degranulating activity (Homo sapiens [4])	Degranulating activity (Homo sapiens [5])	also measured
CCCCC/C=C\C/C=C\CCCCCCCCOCC(COP(=O)([O-])OCC[N+](C)(C)C)OC(C)=O (configuration not stated)	0.3 nM	9 nM	–	–	Degranulating activity (Homo sapiens [6]): 26.3; Degranulating activity (Homo sapiens [7]): 0.1
CCCCCCCC/C=C\CCCCCCCCOCC(COP(=O)([O-])OCC[N+](C)(C)C)OC(C)=O (configuration not stated)	0.4 nM	13 nM	28.2	0.3	–
CSCC[C@H](NC=O)C(=O)N[C@@H](CC(C)C)C(=O)N[C@@H](Cc1ccccc1)C(=O)O	–	–	–	–	Degranulating activity (Homo sapiens [8]): 6.2; Degranulating activity (Homo sapiens [9]): 11.9
CCCCCCCCCCCCCCCCOCC(COP(=O)([O-])OCC[N+](C)(C)C)OC(C)=O (configuration not stated) [PLATELET ACTIVATING FACTOR]	0.2 nM	8 nM	–	–	Degranulating activity (Homo sapiens [10]): 23.6; Degranulating activity (Homo sapiens [11]): -0.2

Continued, in another order:

EC50 (Oryctolagus cuniculus)	SMILES	ED10 (Homo sapiens [3])	Degranulating activity (Homo sapiens [4])	Degranulating activity (Homo sapiens [5])	also measured
0.8 nM	CCCCCCCCCCCCCCCCCCOCC(COP(=O)([O-])OCC[N+](C)(C)C)OC(C)=O (configuration not stated)	60 nM	–	–	Degranulating activity (Homo sapiens [1]): 22; Degranulating activity (Homo sapiens [2]): -1.2
0.5 nM	CCCCCC/C=C\CCCCCCCCOCC(COP(=O)([O-])OCC[N+](C)(C)C)OC(C)=O (configuration not stated)	10 nM	29.5	1.4	–
